By ED50 is commonly meant the midpoint of the dose-response relation. Low values mean greater potency, high ones weaker potency.

The source of these data is ChEMBL document CHEMBL1131331, “Structure-activity studies on anticonvulsant sugar sulfamates related to topiramate. Enhanced potency with cyclic sulfate derivatives” (J Med Chem, 1998).

Format in all cases: functional
Test [1] has as its system Mus musculus. The test is described as follows: Activity against maximal electroshock seizures in mice, 4 hr following oral administration of 75 mg/kg. The essentials:
(§1)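 Mouse maximal electroshock seizure test. An electric shock is applied through corneal electrodes, and block of the hind-limb tonic-extensor seizure is scored. Compounds are given orally, usually to 10 mice per group, and tested 4 h after dosing. The result is reported as percent of dosed animals protected at the stated dose.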
In general terms: Protection in the maximal electroshock model is a classic sign of anticonvulsant action.

The test system of test [2] is Mus musculus. In words: Activity against maximal electroshock seizures in mice, 4 hr following oral administration of 300 mg/kg of compound. The method, boiled down: as §1
Test [3] deals with Mus musculus. The test is described as follows: Effective dose against maximal electroshock seizures in mice, at 4 hr following oral administration of 10 mg/kg of compound.
The subject of test [4] is Mus musculus. The test is described as follows: Inhibition of maximal electroshock seizures in mice, 4 hr following 10 mg/kg p.o. administration. To be noted: route oral. The essentials: as §1
Test [5] relates to Mus musculus. The test is described as follows: Activity against maximal electroshock seizures in mice, 4 hr following oral administration of 35 mg/kg of compound. The method, boiled down: as §1
Test [6] concerns Mus musculus. In words: Activity against maximal electroshock seizures in mice, 4 hr following oral administration of 75 mg/kg of compound. The method, boiled down: as §1

Take `CC1(C)O[C@H]2[C@@H]3OC(=S)O[C@@H]3CO[C@@]2(COS(N)(=O)=O)O1`: the Block with Mus musculus [1] came out at 12.5%. As for `CC1(C)O[C@H]2[C@H]3C(CO[C@@]2(COS(N)(=O)=O)O1)C3(Cl)Cl` (stereo partly specified), the Block in the test on Mus musculus [1] stood at 0%.

Consider `CC(=O)NS(=O)(=O)OC[C@@]12OC[C@H]3OC(C)(C)O[C@H]3[C@@H]1OC(C)(C)O2`, for which, in the test on Mus musculus [1], the Block was 30%. For `CC(OS(N)(=O)=O)[C@@]12OC[C@H]3OC(C)(C)O[C@H]3[C@@H]1OC(C)(C)O2` (stereo partly specified), the Block in the test with Mus musculus [1] worked out at 0%. Still for that read-out and setting: the same measure for `NS(=O)(=O)OC[C@@]12CCC=C[C@@H]1CCC2`: 0%.

Consider `CCC1(CC)O[C@@H]2[C@@H](CO[C@@]3(COS(N)(=O)=O)OC(CC)(CC)O[C@@H]23)O1`, for which the results for the Block in the test on Mus musculus [2] and with Mus musculus [1] were 70% and 0%, respectively. On to `CC1(C)O[C@H]2[C@@H]3OS(=O)O[C@@H]3CO[C@@]2(COS(N)(=O)=O)O1` (stereo partly specified), for which, in the test on Mus musculus [3], the 50% effective dose (ED50) is 5.7 mg/kg. Consider `CC1(C)O[C@H]2[C@@H]3OC(C(F)(F)F)(C(F)(F)F)O[C@@H]3CO[C@@]2(COS(N)(=O)=O)O1`, for which the Block with Mus musculus [1] came out at 40%. As to `CCCCNS(=O)(=O)OC[C@@]12OC[C@H]3OC(C)(C)O[C@H]3[C@@H]1OC(C)(C)O2`, the Block with Mus musculus [4] is on record as 0%; in the test on Mus musculus [1], 80%.

In the test with Mus musculus [1], `CC1(C)O[C@@H]2[C@@H](CC[C@@]3(COS(N)(=O)=O)CCC[C@@H]23)O1` registered a Block of 0%. `NS(=O)(=O)OC[C@@]12CCCC[C@@H]1CCC2` yielded a Block in the test with Mus musculus [1] of 0%. On the same count and under the same terms, next, `C[C@H]1O[C@@H]2[C@@H](CO[C@@]3(COS(N)(=O)=O)OC(C)(C)O[C@@H]23)O1`: 0%; `CC1(C)C[C@H]2[C@@H]3OC(C)(C)O[C@@H]3CC[C@@]2(COS(N)(=O)=O)C1`: 0%; `CC1(C)O[C@H]2[C@@H]3OCO[C@@H]3CO[C@@]2(COS(N)(=O)=O)O1`: 0%. Compound `CC1(C)O[C@H]2[C@@H]3OS(=O)(=O)O[C@@H]3CO[C@@]2(COS(=O)(=O)N2CCN(Cc3ccccc3)CC2)O1` registered a Block in the test with Mus musculus [1] of 0%. Same read-out and setting: next, `NS(=O)(=O)OC[C@@]12OC[C@H]3O[C@@H](c4ccccc4)O[C@H]3[C@@H]1O[C@H](c1ccccc1)O2`: 0%.

Compound `CC1(C)O[C@H]2[C@@H]3OC4(CCCC4)O[C@@H]3CO[C@@]2(COS(N)(=O)=O)O1` had a Block in the test on Mus musculus [1] of 0%. Same read-out and setting: the same measure for `CC1(C)O[C@H]2[C@@H]3OS(=O)(=O)O[C@@H]3CO[C@@]2(COS(=O)(=O)N2CCCCC2)O1`: 0%. For the compound `CCO[C@@H]1[C@H](OCC)CO[C@@]2(COS(N)(=O)=O)OC(C)(C)O[C@@H]12`, the Block is reported as 40% with Mus musculus [2] and 0% in the test on Mus musculus [1]. In the test on Mus musculus [1], `CN(C[C@@]12OC[C@H]3OC(C)(C)O[C@H]3[C@@H]1OC(C)(C)O2)S(N)(=O)=O` had a Block of 0%. Still for that read-out and setting: next, `CC1(C)O[C@H]2[C@@H]3OS(=O)(=O)O[C@@H]3CO[C@@]2(COC(N)=O)O1`: 0%; `CC1(C)O[C@@H]2[C@@H](CO[C@@]3(COS(C)(=O)=O)OC(C)(C)O[C@@H]23)O1`: 0%. With `CC1(C)O[C@H]2CCCO[C@@]2(COS(N)(=O)=O)O1`, the Block with Mus musculus [2] amounted to 100%; with Mus musculus [1], 0%.

In the case of `CC1(C)O[C@@H]2[C@@H](CO[C@@]3(CCS(N)(=O)=O)OC(C)(C)O[C@@H]23)O1`, the Block in the test with Mus musculus [1] came out at 0%. As for `NS(=O)(=O)OC[C@]12CCC[C@H]1[C@@H]1OS(=O)(=O)O[C@@H]1CC2`, the Block with Mus musculus [1] came out at 0%. On the same count and under the same terms, the same measure for `NS(=O)(=O)OC[C@@]12OC[C@H]3OC4(CCCCC4)O[C@H]3[C@@H]1OC1(CCCCC1)O2`: 0%. For the compound `CC[C@H]1O[C@@H]2[C@@H](CO[C@@]3(COS(N)(=O)=O)OC(C)(C)O[C@@H]23)O1`, the Block in the test with Mus musculus [1] is 90%; with Mus musculus [5] it was 10%. Regarding `CC[C@@]1(C)O[C@@H]2[C@@H](CO[C@@]3(COS(N)(=O)=O)OC(C)(C)O[C@@H]23)O1`, the Block in the test with Mus musculus [1] is 90%.

As to `CC1(C)O[C@H]2[C@@H]3OS(=O)(=O)O[C@@H]3CO[C@@]2(COS(=O)(=O)n2ccnc2)O1`, the figures for the Block in the test with Mus musculus [6] and in the test on Mus musculus [4] were 100% and 0%, respectively. As to `CC1(C)O[C@H]2C=CCO[C@@]2(COS(N)(=O)=O)O1`, the Block with Mus musculus [2] worked out at 0%. Same read-out and setting: the same measure for `Cc1ccc(S(=O)(=O)N=S2(=O)O[C@@H]3[C@@H](CO[C@@]4(COS(N)(=O)=O)OC(C)(C)O[C@@H]34)O2)cc1` (stereo partly specified): 80%.

For `CC1(C)O[C@H]2[C@@H]3O[C@@H]3CO[C@@]2(COS(N)(=O)=O)O1`, the Block in the test with Mus musculus [1] worked out at 30%. Regarding `CCNS(=O)(=O)OC[C@@]12OC[C@H]3OC(C)(C)O[C@H]3[C@@H]1OC(C)(C)O2`, the Block turned out to be 90% in the test on Mus musculus [1] and 0% with Mus musculus [5]. For `C[C@@H]1O[C@@H]2[C@@H](CO[C@@]3(COS(N)(=O)=O)OC(C)(C)O[C@@H]23)O1`, the Block amounted to 0% in the test on Mus musculus [4] and 100% with Mus musculus [1].

Consider `NS(=O)(=O)OC[C@@]12OC[C@H]3OS(=O)(=O)O[C@H]3[C@@H]1OC1(CCCCC1)O2`, for which the values for the Block in the test with Mus musculus [2] and with Mus musculus [1] were 10% and 0%, respectively. As for `Cc1ccc(S(=O)(=O)/N=S2\O[C@@H]3[C@@H](CO[C@@]4(COS(N)(=O)=O)OC(C)(C)O[C@@H]34)O2)cc1` (stereo partly specified), the Block in the test on Mus musculus [2] is listed as 75%; in the test with Mus musculus [1], 0%. Compound `CO[C@@H]1[C@H](OC)CO[C@@]2(COS(N)(=O)=O)OC(C)(C)O[C@@H]12` displayed a Block in the test on Mus musculus [1] of 0%.

In turn, `CC1(C)O[C@H]2[C@@H]3O[C@H](C(C)(C)C)O[C@@H]3CO[C@@]2(COS(N)(=O)=O)O1` registered a Block in the test on Mus musculus [1] of 0%. With `CC1(C)O[C@@H]2[C@@H](CO[C@@]3(CNS(N)(=O)=O)OC(C)(C)O[C@@H]23)O1`, the Block with Mus musculus [1] is listed as 0%. Regarding `CCC1(CC)O[C@H]2[C@@H]3OS(=O)(=O)O[C@@H]3CO[C@@]2(COS(N)(=O)=O)O1`, the Block in the test on Mus musculus [6] came to 100%; in the test on Mus musculus [4] it was 0%. `CC1(C)O[C@H]2[C@H](Br)[C@@H](Br)CO[C@@]2(COS(N)(=O)=O)O1`: the median effective dose (ED50) with Mus musculus [3] was found to be 21 mg/kg. For the same compound, the Block with Mus musculus [4] came to 0%; in the test with Mus musculus [1], 100%. In the case of `CC1(C)O[C@@H]2[C@@H](CO[C@@]3(COS(=O)(=O)NCc4ccccc4)OC(C)(C)O[C@@H]23)O1`, the Block in the test with Mus musculus [1] amounted to 0%.

`CC1(C)O[C@H]2[C@@H]3OCCO[C@@H]3CO[C@@]2(COS(N)(=O)=O)O1` returned a Block in the test on Mus musculus [1] of 0%. Regarding `CB1O[C@@H]2[C@@H](CO[C@@]3(COS(N)(=O)=O)OC(C)(C)O[C@@H]23)O1`, the values for the Block with Mus musculus [2] and in the test with Mus musculus [1] were 50% and 0%, respectively. For `CC1(C)O[C@H]2[C@@H]3O[C@](C)(C(C)(C)C)O[C@@H]3CO[C@@]2(COS(N)(=O)=O)O1`, the Block in the test on Mus musculus [1] amounted to 0%. Regarding `CSC(=O)O[C@H]1CO[C@@]2(COS(N)(=O)=O)OC(C)(C)O[C@H]2[C@@H]1I`, the ED50 with Mus musculus [3] worked out at 30 mg/kg. The Block in the test with Mus musculus [4] stood at 0%; with Mus musculus [1], 90%. In turn, `NS(=O)(=O)OC[C@]12CCC[C@H]1[C@@H]1C[C@@H]1CC2` came in with a Block in the test with Mus musculus [1] of 0%. Same read-out and setting: the same measure for `CC1(C)O[C@@H]2[C@@H](CO[C@@]3(CCCOS(N)(=O)=O)OC(C)(C)O[C@@H]23)O1`: 0%. Take `CC1(C)O[C@H]2[C@@H]3O[C@H](c4ccccc4)O[C@@H]3CO[C@@]2(COS(N)(=O)=O)O1`: the figures for the Block in the test with Mus musculus [1] and in the test with Mus musculus [5] were 20% and 0%, respectively. Take `CCO[C@@H]1O[C@@H]2[C@@H](CO[C@@]3(COS(N)(=O)=O)OC(C)(C)O[C@@H]23)O1`: in the test with Mus musculus [1], the Block worked out at 0%. `CC1(C)O[C@@H]2[C@@H](CO[C@@]3(CCOS(N)(=O)=O)OC(C)(C)O[C@@H]23)O1`: the Block with Mus musculus [1] is recorded as 0%. For `CC1(C)O[C@H]2[C@@H]3OB(c4ccccc4)O[C@@H]3CO[C@@]2(COS(N)(=O)=O)O1`, the Block in the test on Mus musculus [1] was found to be 0%. `COc1ccc(NS(=O)(=O)OC[C@@]23OC[C@H]4OS(=O)(=O)O[C@H]4[C@@H]2OC(C)(C)O3)cc1`: the Block with Mus musculus [1] was found to be 0%.

`COC1(OC)O[C@@H]2[C@@H](CO[C@@]3(COS(N)(=O)=O)OC(C)(C)O[C@@H]23)O1`: the Block in the test on Mus musculus [1] turned out to be 0%. In the case of `CC1(C)O[C@H]2[C@@H]3OS(=O)(=O)O[C@@H]3CO[C@@]2(COS(=O)(=O)N=[N+]=[N-])O1`, the Block in the test with Mus musculus [4] turned out to be 0%; in the test on Mus musculus [5], 100%.

On to `CCC(OS(N)(=O)=O)[C@@]12OC[C@H]3OC(C)(C)O[C@H]3[C@@H]1OC(C)(C)O2` (stereo partly specified), for which the Block in the test on Mus musculus [1] is 0%. In the case of `CC1(C)O[C@H]2[C@@H]3OC(=O)O[C@@H]3CO[C@@]2(COS(N)(=O)=O)O1`, the figures for the Block in the test on Mus musculus [2] and with Mus musculus [1] were 70% and 0%, respectively.
